Assay results published in ChEMBL document CHEMBL1649306, “Arylimidamide DB766, a potential chemotherapeutic candidate for Chagas' disease treatment” (Antimicrob Agents Chemother, 2010).
Activity calls are given as the source filed them. No cut-off for these calls is given here.

Columns and labels:
Trypanosoma cruzi [1] = test: Antitrypanosomal activity against Trypanosoma cruzi Columbian bloodstream forms infected in C3H mouse assessed as decrease in parasite load at 100 mg/kg/day, ip administered 21 days postinfection measured on day 46; assay type: functional, organism-based
Outline: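 C3H/He mice infected i.p. with 10^2 Colombian strain bloodstream forms. Treatment started at parasitemia onset (21 dpi) with daily doses for 10 treatments, 0.1 ml i.p. Parasitemia measured by the Pizzi-Brener method; n ≥ 6 parasitemic mice per group.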

Trypanosoma cruzi [2] = test: Antitrypanosomal activity against Trypanosoma cruzi 956 epimastigotes after 24 hrs by light microscopy; assay type: functional, organism-based; settings: Trypanosoma cruzi, 956, 24 h
Outline: (§1)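 Epimastigotes from 5-day exponential cultures, 5 × 10^6 parasites/ml in LIT medium, incubated at 28°C up to 96 h with DB766 0 to 32 μM or Bz 0 to 250 μM. Counted daily in a Neubauer chamber. IC50 averaged from at least three determinations in duplicate.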

Trypanosoma cruzi [3] = test: Antitrypanosomal activity against Trypanosoma cruzi 855 epimastigotes after 24 hrs by light microscopy; assay type: functional, organism-based; settings: Trypanosoma cruzi, 855, 24 h; outline: as §1
Mus musculus [4] = test: Toxicity in […](H-2k) mouse assessed as effect on creatine kinase level at 100 mg/kg/day, po; assay type: organism-based; parameters: route oral; settings: in vivo
Mus musculus [5] = test: Cardiotoxicity in […] mouse assessed as effect on heart rate level at 100 mg/kg/day, po; assay type: toxicity, organism-based; parameters: route oral; settings: in vivo
Outline: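 Colombian strain, 5 × 10³ bloodstream forms i.p. into male C3H/He mice; 100 mg/kg/day given i.p. or by gavage (0.1 ml) daily for 10 doses from parasitemia onset. Mice sedated with diazepam (20 mg/kg i.p.), supine; eight-lead ECG from subcutaneous limb needle electrodes plus precordial lead II. Signal-averaged ECG; heart rate as beats per minute.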

Mus musculus [6] = test: Toxicity in male Swiss-Webster mouse assessed as mortality at cumulative dose of 200 mg/kg, ip measured after 48 hrs; assay type: organism-based; parameters: dose 200 mg/kg, route intraperitoneal; settings: in vivo
Outline: (§2)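 Uninfected 8–10-week-old female and male Swiss Webster and C3H/He (H-2k) mice injected i.p. on day 1 every 2 h with escalating doses: 5, 15, 30, 50 and 100 mg/kg (cumulative 20, 50, 100, 200 mg/kg). Toxic and subtoxic signs inspected on days 2–3 per OECD guidelines; tolerated dose set at 48 h.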

Mus musculus [7] = test: Hepatotoxicity in Swiss-Webster mouse assessed as effect on GPT level at 50 mg/kg/day, ip administered 21 days postinfection measured on day 120; assay type: toxicity, organism-based; parameters: route intraperitoneal; settings: in vivo, 504 h
Mus musculus [8] = test: Hepatotoxicity against Swiss-Webster mouse assessed as GPT at 100 mg/kg/day measured after 14 days postinfection; assay type: toxicity, organism-based; settings: in vivo, 336 h
Mus musculus [9] = test: Hepatotoxicity in Swiss-Webster mouse assessed as increased GPT level at 100 mg/kg/day, ip administered 21 days postinfection measured on day 120; assay type: toxicity, organism-based; parameters: route intraperitoneal; settings: in vivo, 504 h
Trypanosoma cruzi [10] = test: Antitrypanosomal activity against Trypanosoma cruzi RBVIII epimastigotes after 24 hrs by light microscopy; assay type: functional, organism-based; outline: as §1
Trypanosoma cruzi [11] = test: Antitrypanosomal activity against Trypanosoma cruzi Columbian bloodstream forms infected in C3H mouse assessed as decrease in parasite load at 100 mg/kg/day, ip administered 5 days postinfection for 10 consecutive days measured after 31 days; assay type: functional; parameters: scale not given: the % may be the effect or the level left; settings: route intraperitoneal
Outline: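 C3H/He mice infected i.p. with 10^3 or 5 × 10^3 Colombian strain bloodstream forms. Treated daily for 10 days with 0.1 ml i.p. or by gavage, reference drug given by gavage. Parasitemia measured by the Pizzi-Brener method; n ≥ 6 parasitemic mice per group.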

Mus musculus [12] = test: Toxicity in male Swiss-Webster mouse assessed as weight loss at cumulative dose of 200 mg/kg, ip measured after 48 hrs; assay type: organism-based; parameters: dose 200 mg/kg, route intraperitoneal; settings: in vivo
Outline: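 Acute toxicity in 8–10-week-old Swiss Webster mice. i.p. injections every 2 h of 5, 15, 30, 50 and 100 mg/kg (cumulative 200 mg/kg) on day 1. Toxic and subtoxic signs inspected on days 2 and 3 per OECD guidelines; outcome read 48 h after injection.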

Trypanosoma cruzi [13] = test: Antitrypanosomal activity against Trypanosoma cruzi Y infected in Swiss-Webster mouse assessed as decrease in parasite-induced weight loss at 100 mg/kg/day, ip administered 5 days post-infection for 10 consecutive days measured on day 120; assay type: functional, organism-based
Outline: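 Body weight of infected, treated mice followed from 0 to 120 dpi.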

Trypanosoma cruzi [14] = test: Antitrypanosomal activity against Trypanosoma cruzi MS1523 epimastigotes after 24 hrs by light microscopy; assay type: functional, organism-based; settings: MS1523, 24 h; outline: as §1
Mus musculus [15] = test: Toxicity in female Swiss-Webster mouse assessed as mortality at cumulative dose of 200 mg/kg, ip measured after 48 hrs; assay type: organism-based; parameters: dose 200 mg/kg, route intraperitoneal; settings: in vivo; outline: as §2
Trypanosoma cruzi [16] = test: Antitrypanosomal activity against Trypanosoma cruzi Y epimastigotes after 24 hrs by light microscopy; assay type: functional, organism-based; outline: as §1
Mus musculus [17] = test: Cytotoxicity against Swiss-Webster mouse assessed as effect on creatine kinase at 100 mg/kg/day measured after 14 days postinfection; assay type: organism-based; settings: in vivo, 336 h
Trypanosoma cruzi [18] = test: Antitrypanosomal activity against Trypanosoma cruzi Columbian bloodstream forms infected in C3H mouse assessed as survival of mouse at 100 mg/kg/day, ip administered 5 days postinfection for 10 consecutive days measured after 31 days; assay type: functional; settings: route intraperitoneal
Outline: (§3)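 Male C3H/He (H-2k) mice infected i.p. with 5 × 10^3 Colombian-strain bloodstream trypomastigotes; only parasitemia-positive mice grouped (n ≥ 6). DB766 100 mg/kg/day given i.p. (0.1 ml) or by gavage (0.1 ml), daily for 10 treatments. Parasitemia by Pizzi-Brener method; mortality checked daily, expressed as cumulative percentage.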

Trypanosoma cruzi [19] = test: Antitrypanosomal activity against Trypanosoma cruzi Y bloodstream forms infected in Swiss-Webster mouse assessed as decrease in parasite load at 100 mg/kg/day, po administered 5 days postinfection for 10 alternate days measured after 31 days; assay type: functional; parameters: scale not given: the % may be the effect or the level left
Outline: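 Male Swiss mice infected with 10^4 Y strain bloodstream forms and treated every other day with 100 mg/kg/day, reference drug by gavage. Parasitemia measured by the Pizzi-Brener method.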

Trypanosoma cruzi [20] = test: Antitrypanosomal activity against Trypanosoma cruzi 875 epimastigotes after 24 hrs by light microscopy; assay type: functional, organism-based; settings: Trypanosoma cruzi, 875, 24 h; outline: as §1
Trypanosoma cruzi [21] = test: Antitrypanosomal activity against Trypanosoma cruzi Columbian bloodstream forms infected in C3H mouse assessed as survival of mouse at 100 mg/kg/day, po administered 5 days postinfection for 10 consecutive days measured after 31 days; assay type: functional; outline: as §3
Trypanosoma cruzi [22] = test: Antitrypanosomal activity against Trypanosoma cruzi Y bloodstream forms infected in Swiss-Webster mouse assessed as decrease in parasite load at 100 mg/kg/day, po administered 8 days postinfection measured on day 2; assay type: functional, organism-based
Outline: (§4)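 Male Swiss mice infected i.p. with 10^4 Y strain bloodstream forms. Given 0.2 ml i.p. at 5 and 8 dpi, or daily for 10 days from 5 dpi; reference drug given by gavage. Parasitemia measured by the Pizzi-Brener method, cumulative mortality checked daily to 120 dpi, n ≥ 6 per group.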

Trypanosoma cruzi [23] = test: Antitrypanosomal activity against Trypanosoma cruzi 958 epimastigotes after 24 hrs by light microscopy; assay type: functional, organism-based; settings: Trypanosoma cruzi, 958, 24 h; outline: as §1
[24] = Toxicity in […](H-2k) mouse assessed as mortality at cumulative dose of 100 mg/kg, po measured after 48 hrs; assay type: organism-based; parameters: dose 100 mg/kg, route oral; settings: in vivo, read-out: Activity
Mus musculus [25] = test: Toxicity in […](H-2k) mouse assessed as mortality at cumulative dose of 200 mg/kg, ip measured after 48 hrs; assay type: organism-based; parameters: dose 200 mg/kg, route intraperitoneal; settings: in vivo; outline: as §2
Mus musculus [26] = test: Hepatotoxicity in Swiss-Webster mouse assessed as effect on GPT level at 25 mg/kg/day, ip administered 21 days postinfection measured on day 120; assay type: toxicity, organism-based; parameters: route intraperitoneal; settings: in vivo, 504 h
Trypanosoma cruzi [27] = test: Antitrypanosomal activity against Trypanosoma cruzi 960 epimastigotes after 24 hrs by light microscopy; assay type: functional, organism-based; settings: Trypanosoma cruzi, 960, 24 h; outline: as §1
Trypanosoma cruzi [28] = test: Antitrypanosomal activity against Trypanosoma cruzi Y bloodstream forms infected in Swiss-Webster mouse assessed as survival of mouse at 100 mg/kg/day, ip administered 8 days postinfection measured on day 120; assay type: functional, organism-based; outline: as §4
Trypanosoma cruzi [29] = test: Antitrypanosomal activity against bloodstream forms of Trypanosoma cruzi Y after 24 hrs by light microscopy in presence of 50% mouse blood; assay type: functional, organism-based
Outline: (§5)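 Bloodstream trypomastigotes kept at 4°C for 24 h in freshly isolated 50% mouse blood with serial dilutions (up to 32 μM). Motile live parasites counted in a Neubauer chamber by light microscopy; IC50 calculated as concentration reducing parasite number by 50%.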

Trypanosoma cruzi [30] = test: Antitrypanosomal activity against bloodstream forms of Trypanosoma cruzi CL after 24 hrs by light microscopy in presence of 50% mouse blood; assay type: functional, organism-based; outline: as §5
Trypanosoma cruzi [31] = test: Antitrypanosomal activity against bloodstream forms of Trypanosoma cruzi YuYu after 24 hrs by light microscopy in presence of 50% mouse blood; assay type: functional, organism-based; outline: as §5
Trypanosoma cruzi [32] = test: Antitrypanosomal activity against bloodstream forms of Trypanosoma cruzi Columbian after 24 hrs by light microscopy in presence of 50% mouse blood; assay type: functional, organism-based; outline: as §5

O=C(Cn1ccnc1[N+](=O)[O-])NCc1ccccc1 [BENZNIDAZOLE]
Activity (Trypanosoma cruzi [1]): inactive | IC50 (Trypanosoma cruzi [2]): 3.96 µM | IC90 (Trypanosoma cruzi [2]): 20.4 µM | IC50 (Trypanosoma cruzi [3]): 12.6 µM | IC90 (Trypanosoma cruzi [3]): 226 µM | Activity (Mus musculus [4]): 68% | Activity (Mus musculus [5]): Non-toxic | Activity (Mus musculus [6]): Non-toxic | Activity (Mus musculus [7]): Non-toxic | Activity (Mus musculus [8]): Non-toxic | Activity (Mus musculus [9]): Toxic | IC50 (Trypanosoma cruzi [10]): 5.06 µM | IC90 (Trypanosoma cruzi [10]): 35.7 µM | Activity (Trypanosoma cruzi [11]): 100% | Activity (Mus musculus [12]): 7% | Activity (Trypanosoma cruzi [13]): Active | IC50 (Trypanosoma cruzi [14]): 5.3 µM | IC90 (Trypanosoma cruzi [14]): 30.6 µM | Activity (Mus musculus [15]): Non-toxic | IC50 (Trypanosoma cruzi [16]): 7.65 µM | IC90 (Trypanosoma cruzi [16]): 86.6 µM | Activity (Mus musculus [17]): Non-toxic | Activity (Trypanosoma cruzi [18]): 99% | Activity (Trypanosoma cruzi [19]): 79.4% | IC50 (Trypanosoma cruzi [20]): 7.9 µM | IC90 (Trypanosoma cruzi [20]): 196 µM | Activity (Trypanosoma cruzi [21]): 100% | Activity (Trypanosoma cruzi [22]): inactive | IC50 (Trypanosoma cruzi [23]): 13.7 µM | IC90 (Trypanosoma cruzi [23]): 58.3 µM | mortality at 48 h [24]: 100% | Activity (Mus musculus [25]): Non-toxic | Activity (Mus musculus [26]): Non-toxic | IC50 (Trypanosoma cruzi [27]): 6.44 µM | IC90 (Trypanosoma cruzi [27]): 38.2 µM | Activity (Trypanosoma cruzi [28]): inactive

N=C(N)c1ccc(-c2ccc(-c3ccc(C(=N)N)cc3)o2)cc1 [FURAMIDINE]
IC50 (Trypanosoma cruzi [29]): > 32 µM | IC50 (Trypanosoma cruzi [30]): > 32 µM | IC50 (Trypanosoma cruzi [31]): > 32 µM | IC50 (Trypanosoma cruzi [32]): > 32 µM
